The text below walks through data of ChEMBL document CHEMBL4428053, “Application of a Parallel Synthetic Strategy in the Discovery of Biaryl Acyl Sulfonamides as Efficient and Selective NaV1.7 Inhibitors” (J Med Chem, 2016).

In data set [1] the target is T1, Cytochrome P450 2C9 (Homo sapiens, UniProt P11712).
The target in data set [2] is T1, Cytochrome P450 2C9. This is another data set of the same source.
A short description of data set [3]: in vitro. To be noted: human, liver microsomes. In general terms: Microsomes from liver hold many membrane-bound enzymes, among them those of drug oxidation.
In data set [4] the target is Sodium channel protein type 5 subunit alpha (Homo sapiens, UniProt Q14524). As to the kind of experiment: Inhibition of human Nav1.5 expressed in HEK293 cells incubated for 3 to 5 mins at -50 mV holding potential by electrophysiology assay. It counts as cell-based.
The target of data set [5] is T2, Cytochrome P450 2D6 (Homo sapiens, UniProt P10635).
Data set [6] concerns the target Voltage-gated inwardly rectifying potassium channel KCNH2 (Homo sapiens, UniProt Q12809).
Data set [7] addresses T3, Cytochrome P450 3A4 (Homo sapiens, UniProt P08684).
Data set [8] is described as follows: in vitro. To be noted: rat, liver microsomes.
Data set [9] has as its target Sodium channel protein type 9 subunit alpha (Homo sapiens, UniProt Q15858). As to the kind of experiment: Inhibition of human Nav1.7 expressed in HEK293 cells incubated for 3 to 5 mins at -125 mV holding potential by electrophysiology assay. The format is cell-based.
The target of data set [10] is T2, Cytochrome P450 2D6. The source holds these as a separate data set.
Data set [11] has as its target T3, Cytochrome P450 3A4. The source holds these as a separate data set.
Data set [12] is described as follows: Clearance in Harlan rat at 1 mg/kg, iv by LC-MS/MS analysis. The format is ADME, organism-based. To be noted: in vivo. The method, boiled down: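 Male fed rats. The IV dose was given in 100% DMSO. The oral dose was given in 1% Tween 80, 2% HPMC, 97% water/NaOH (pH 8.5).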
Data set [13] in a line: Protein binding in rat plasma at 5 uM after 45 mins by LC-MS/MS analysis. The following applies: read-out: PPB. It counts as ADME, cell-free.
The species named for another data set is Homo sapiens. As to the kind of experiment: Selectivity ratio of IC50 for human Nav1.5 expressed in HEK293 cells to human Nav1.7 expressed in HEK293 cells. It counts as cell-based. In outline: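 IC50s come from PatchXpress automated electrophysiology, and the ratio divides the hNav1.5 IC50 by the hNav1.7 IC50. For hNav1.7, cells were held at a voltage giving 20-50% channel inactivation. For hNav1.5, cells were held at -50 mV on the same platform.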

Chain of Sodium channel protein type 5 subunit alpha (Q14524 whole entry): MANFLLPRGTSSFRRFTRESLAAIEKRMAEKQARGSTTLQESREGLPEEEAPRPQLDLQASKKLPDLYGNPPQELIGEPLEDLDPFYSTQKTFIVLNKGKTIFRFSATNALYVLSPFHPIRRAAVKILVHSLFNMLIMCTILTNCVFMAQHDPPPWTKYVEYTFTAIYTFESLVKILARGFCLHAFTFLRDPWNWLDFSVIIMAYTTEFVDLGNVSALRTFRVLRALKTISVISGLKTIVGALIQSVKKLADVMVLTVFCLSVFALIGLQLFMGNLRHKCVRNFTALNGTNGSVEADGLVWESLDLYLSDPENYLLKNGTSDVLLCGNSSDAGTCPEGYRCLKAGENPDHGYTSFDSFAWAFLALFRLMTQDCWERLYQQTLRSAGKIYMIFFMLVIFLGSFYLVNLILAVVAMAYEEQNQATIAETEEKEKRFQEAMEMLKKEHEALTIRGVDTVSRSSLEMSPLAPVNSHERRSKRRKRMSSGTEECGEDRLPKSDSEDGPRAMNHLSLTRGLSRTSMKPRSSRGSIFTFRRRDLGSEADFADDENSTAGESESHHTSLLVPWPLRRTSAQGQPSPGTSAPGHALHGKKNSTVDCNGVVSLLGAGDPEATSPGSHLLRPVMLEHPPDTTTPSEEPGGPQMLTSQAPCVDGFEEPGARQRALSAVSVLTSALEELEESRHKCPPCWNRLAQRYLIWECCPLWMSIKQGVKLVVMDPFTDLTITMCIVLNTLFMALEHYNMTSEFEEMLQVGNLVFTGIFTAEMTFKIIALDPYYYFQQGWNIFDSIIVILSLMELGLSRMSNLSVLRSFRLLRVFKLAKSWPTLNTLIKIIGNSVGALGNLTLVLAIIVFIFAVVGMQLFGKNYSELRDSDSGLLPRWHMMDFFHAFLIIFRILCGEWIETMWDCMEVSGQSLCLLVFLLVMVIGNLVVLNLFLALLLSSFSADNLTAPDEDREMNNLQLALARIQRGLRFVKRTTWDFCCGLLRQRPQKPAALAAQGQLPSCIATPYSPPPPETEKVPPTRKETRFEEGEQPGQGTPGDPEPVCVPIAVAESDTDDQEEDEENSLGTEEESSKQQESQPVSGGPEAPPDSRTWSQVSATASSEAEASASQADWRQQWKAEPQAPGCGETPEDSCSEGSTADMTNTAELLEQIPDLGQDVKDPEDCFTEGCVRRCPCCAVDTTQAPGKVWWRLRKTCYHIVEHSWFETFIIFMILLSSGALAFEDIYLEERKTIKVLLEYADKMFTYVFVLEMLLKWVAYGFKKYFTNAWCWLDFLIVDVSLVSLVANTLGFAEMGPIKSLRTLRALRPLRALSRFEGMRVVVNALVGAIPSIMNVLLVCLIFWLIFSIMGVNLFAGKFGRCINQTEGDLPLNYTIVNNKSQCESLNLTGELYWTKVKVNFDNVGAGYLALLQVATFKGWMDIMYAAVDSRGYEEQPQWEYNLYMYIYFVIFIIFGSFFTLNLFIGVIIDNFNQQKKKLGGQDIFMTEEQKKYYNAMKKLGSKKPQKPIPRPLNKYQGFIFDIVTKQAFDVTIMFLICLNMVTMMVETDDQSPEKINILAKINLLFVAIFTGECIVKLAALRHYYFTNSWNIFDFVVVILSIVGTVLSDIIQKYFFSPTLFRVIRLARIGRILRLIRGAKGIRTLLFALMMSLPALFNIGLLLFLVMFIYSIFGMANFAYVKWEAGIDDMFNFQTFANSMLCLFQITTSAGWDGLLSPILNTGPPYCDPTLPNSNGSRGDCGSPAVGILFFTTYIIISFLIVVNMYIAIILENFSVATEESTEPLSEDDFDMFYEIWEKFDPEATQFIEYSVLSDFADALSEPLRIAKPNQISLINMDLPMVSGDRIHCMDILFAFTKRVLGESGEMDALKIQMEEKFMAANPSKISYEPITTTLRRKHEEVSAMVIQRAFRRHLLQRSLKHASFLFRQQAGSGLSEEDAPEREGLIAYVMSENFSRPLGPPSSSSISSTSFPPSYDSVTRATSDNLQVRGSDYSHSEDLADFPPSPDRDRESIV
Chain of Sodium channel protein type 9 subunit alpha (Q15858 whole entry): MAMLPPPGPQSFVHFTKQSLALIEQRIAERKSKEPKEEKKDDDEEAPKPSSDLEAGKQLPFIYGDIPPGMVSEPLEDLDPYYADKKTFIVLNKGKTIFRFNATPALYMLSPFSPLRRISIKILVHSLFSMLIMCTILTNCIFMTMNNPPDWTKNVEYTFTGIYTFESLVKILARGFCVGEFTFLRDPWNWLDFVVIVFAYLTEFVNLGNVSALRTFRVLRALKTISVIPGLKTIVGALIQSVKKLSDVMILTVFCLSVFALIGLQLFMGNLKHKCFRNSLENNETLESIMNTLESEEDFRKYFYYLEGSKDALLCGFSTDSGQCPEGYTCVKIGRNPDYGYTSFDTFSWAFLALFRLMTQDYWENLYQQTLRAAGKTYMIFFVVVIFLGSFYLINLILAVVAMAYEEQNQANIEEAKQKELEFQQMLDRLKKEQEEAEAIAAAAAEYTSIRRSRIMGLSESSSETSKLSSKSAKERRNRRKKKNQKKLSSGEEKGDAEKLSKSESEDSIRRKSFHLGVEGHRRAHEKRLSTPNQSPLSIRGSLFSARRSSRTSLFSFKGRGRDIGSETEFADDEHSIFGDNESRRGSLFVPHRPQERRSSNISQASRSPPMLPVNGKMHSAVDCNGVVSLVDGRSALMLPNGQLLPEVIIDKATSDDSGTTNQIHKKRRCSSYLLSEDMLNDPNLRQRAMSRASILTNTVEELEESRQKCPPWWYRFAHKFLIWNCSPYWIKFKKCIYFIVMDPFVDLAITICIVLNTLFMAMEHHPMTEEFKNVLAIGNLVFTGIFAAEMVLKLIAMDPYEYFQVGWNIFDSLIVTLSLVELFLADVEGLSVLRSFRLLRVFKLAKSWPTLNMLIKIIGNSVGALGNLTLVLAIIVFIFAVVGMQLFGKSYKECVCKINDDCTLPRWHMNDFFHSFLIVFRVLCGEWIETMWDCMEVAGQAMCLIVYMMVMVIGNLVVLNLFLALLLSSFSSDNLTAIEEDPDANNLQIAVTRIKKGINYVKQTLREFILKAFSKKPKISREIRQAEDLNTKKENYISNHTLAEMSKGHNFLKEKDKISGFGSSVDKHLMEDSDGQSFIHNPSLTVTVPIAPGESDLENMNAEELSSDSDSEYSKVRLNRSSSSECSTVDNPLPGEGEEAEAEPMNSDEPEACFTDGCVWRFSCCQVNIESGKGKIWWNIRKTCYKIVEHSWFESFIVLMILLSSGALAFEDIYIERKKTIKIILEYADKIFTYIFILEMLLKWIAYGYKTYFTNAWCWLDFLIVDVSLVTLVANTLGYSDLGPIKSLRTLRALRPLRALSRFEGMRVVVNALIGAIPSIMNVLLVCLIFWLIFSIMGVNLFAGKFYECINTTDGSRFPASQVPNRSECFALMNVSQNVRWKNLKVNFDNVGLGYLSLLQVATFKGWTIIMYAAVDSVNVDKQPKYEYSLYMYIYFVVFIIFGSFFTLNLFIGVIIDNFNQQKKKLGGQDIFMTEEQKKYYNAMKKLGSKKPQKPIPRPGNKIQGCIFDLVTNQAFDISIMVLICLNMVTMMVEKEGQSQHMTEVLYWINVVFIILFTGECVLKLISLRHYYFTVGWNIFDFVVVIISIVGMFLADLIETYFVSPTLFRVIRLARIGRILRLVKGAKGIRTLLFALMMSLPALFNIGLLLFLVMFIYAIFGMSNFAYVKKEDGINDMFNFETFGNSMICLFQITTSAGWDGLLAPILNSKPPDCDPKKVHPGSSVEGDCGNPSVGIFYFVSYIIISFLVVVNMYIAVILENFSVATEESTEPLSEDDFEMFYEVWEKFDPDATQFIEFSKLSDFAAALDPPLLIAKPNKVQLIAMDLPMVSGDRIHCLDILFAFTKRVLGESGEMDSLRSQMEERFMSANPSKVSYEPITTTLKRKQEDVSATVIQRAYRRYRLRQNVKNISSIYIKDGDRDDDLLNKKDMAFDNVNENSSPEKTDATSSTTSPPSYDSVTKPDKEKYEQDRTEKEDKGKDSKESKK
Chain of Voltage-gated inwardly rectifying potassium channel KCNH2 (Q12809 whole entry): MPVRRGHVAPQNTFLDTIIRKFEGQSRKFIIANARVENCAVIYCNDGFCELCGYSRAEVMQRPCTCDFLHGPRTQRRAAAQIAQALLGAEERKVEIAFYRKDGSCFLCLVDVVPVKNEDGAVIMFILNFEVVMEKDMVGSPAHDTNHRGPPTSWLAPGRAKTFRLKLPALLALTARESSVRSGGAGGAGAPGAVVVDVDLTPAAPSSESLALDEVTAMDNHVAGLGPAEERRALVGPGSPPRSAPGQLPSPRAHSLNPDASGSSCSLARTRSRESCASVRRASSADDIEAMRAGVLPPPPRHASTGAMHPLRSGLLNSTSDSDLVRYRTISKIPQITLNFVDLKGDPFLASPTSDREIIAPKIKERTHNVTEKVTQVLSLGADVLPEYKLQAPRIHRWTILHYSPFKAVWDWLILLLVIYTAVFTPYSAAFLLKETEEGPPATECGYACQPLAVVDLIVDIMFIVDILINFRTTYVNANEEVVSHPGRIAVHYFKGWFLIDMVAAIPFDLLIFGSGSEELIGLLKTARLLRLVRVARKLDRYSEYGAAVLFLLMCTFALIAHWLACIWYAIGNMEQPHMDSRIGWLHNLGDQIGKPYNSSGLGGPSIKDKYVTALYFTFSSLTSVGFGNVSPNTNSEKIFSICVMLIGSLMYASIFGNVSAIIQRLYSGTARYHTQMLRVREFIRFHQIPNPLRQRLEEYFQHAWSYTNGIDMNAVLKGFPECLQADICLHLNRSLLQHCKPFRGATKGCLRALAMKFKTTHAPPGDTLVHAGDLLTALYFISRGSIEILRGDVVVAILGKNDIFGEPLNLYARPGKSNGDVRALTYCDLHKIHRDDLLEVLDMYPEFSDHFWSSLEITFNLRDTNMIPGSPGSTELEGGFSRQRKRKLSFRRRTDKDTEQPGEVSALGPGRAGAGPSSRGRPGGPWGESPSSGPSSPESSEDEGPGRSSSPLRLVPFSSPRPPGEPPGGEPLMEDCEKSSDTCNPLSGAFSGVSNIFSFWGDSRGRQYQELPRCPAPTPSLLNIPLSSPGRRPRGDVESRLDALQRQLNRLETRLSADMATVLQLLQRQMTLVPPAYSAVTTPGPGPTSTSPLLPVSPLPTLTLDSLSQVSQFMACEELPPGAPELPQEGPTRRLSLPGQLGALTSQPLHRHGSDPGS

The IC50 is the concentration at which inhibition is half-maximal. Low values mean greater potency, high ones weaker potency. As a reminder, the microsomal CLint is a measure of how fast metabolising enzymes remove a compound, apart from limits set by blood flow. A higher microsomal CLint goes with faster metabolism. In general, Ki refers to the dissociation constant of the complex between target and ligand, obtained from inhibition or displacement. Regarding `CC(C)COc1ncc(-c2cc(F)c(C(=O)NS(C)(=O)=O)cc2F)cc1Cl`, the IC50 against Cytochrome P450 2C9 [1] is 34.1 µM; against Cytochrome P450 2C9 [2] it was 34.7 µM; in data set [4] it was greater than 30 µM; on Cytochrome P450 2D6 [5], greater than 50 µM; against Cytochrome P450 3A4 [7], greater than 50 µM; in data set [9], 0.53 µM. For the same compound, the IC50 on Cytochrome P450 2D6 [10] is greater than 50 µM; at Cytochrome P450 3A4 [11], 48.6 µM. The figures for the microsomal CLint at 1 µM in “in vitro [3]” and in the data set “in vitro [8]” were 47 µL/min/mg and 22 µL/min/mg, respectively. The same compound had a Ki in data set [6] greater than 30 µM.

The term clearance denotes the rate of elimination divided by the concentration. Low readings indicate inefficient removal, high ones efficient removal. As to `COc1cc(C(=O)NS(C)(=O)=O)ccc1-c1cnc(Oc2cc(Cl)cc(Cl)c2)c(Cl)c1`, the microsomal CLint at 1 µM in the data set “in vitro [3]” and in the data set “in vitro [8]” was less than 14 µL/min/mg each time. Besides, the IC50 was 6 µM in data set [4] and 0.036 µM in data set [9]. In [12], this compound had a clearance of 9.33 to 12.2 mL/min/kg. The fraction unbound at 0.75 h, 5 µM in data set [13] was less than 0.001.

Regarding `COc1cc(C(=O)NS(C)(=O)=O)ccc1-c1cnc(Oc2cc(Cl)cc(Cl)c2)c(C#N)c1`, the microsomal CLint at 1 µM in the data set “in vitro [3]” was 39 µL/min/mg; in “in vitro [8]”, 15 µL/min/mg. This compound had an IC50 in data set [4] of 16.1 µM. The clearance in data set [12] was 30 mL/min/kg. In data set [13], the fraction unbound at 0.75 h, 5 µM was less than 0.001.

For `CS(=O)(=O)NC(=O)c1ccc2c(Oc3ccc(Cl)c(C(F)(F)F)c3)nccc2c1`, the IC50 in [4] is 14.4 µM; in data set [9], 0.28 µM. The Ki in data set [6] is greater than 30 µM. Further, the Ratio IC50 in the data set listed under Homo sapiens was greater than 40.
